Test results taken from ChEMBL document CHEMBL1130413, “Novel 3'-C/N-substituted 2',3'-beta-D-dideoxynucleosides as potential chemotherapeutic agents. 1. Thymidine derivatives: synthesis, structure, and broad spectrum antiviral properties” (J Med Chem, 1997).
Values after ≈ are worked out from the molar mass of the structure shown.

Key:
[1] = Minimum cytotoxic concentration which causes microscopically detectable alteration of normal cell morphology after 2 days of incubation.; format: functional; conditions: 48 h
How it was run: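 Uninfected E6SM cells exposed to compound for 2 days. Minimum concentration giving a microscopically detectable change in normal cell morphology recorded.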

E6SM [2] = assay: 50% Minimum inhibitory concentration which is required to reduce cytopathogenicity induced by TK-(B2006) strain of HSV-1 virus on human E6SM cells.; format: functional
How it was run: (§1)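 Confluent cell monolayers infected with 100 CCID50 virus and left 1 h for adsorption. Residual virus then removed and compound added at serial dilutions (400, 200, 100 ... µg/mL). Value is the concentration giving 50% reduction of CPE.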

CCRF-CEM [3] = assay: 50% effective concentration of compound which is required to protect human CEM cells against HIV-2 induced giant cell formation.; format: functional, cell-based
How it was run: (§2)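 CEM cells at 250000–300000 cells/mL infected with HIV-1 (IIIB) or HIV-2 (ROD) at 100 CCID50/mL. Infected cells mixed with serial compound dilutions and incubated 4 days at 37 °C. Syncytium (giant cell) formation then scored. Values averaged over two independent experiments.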

MT4 [4] = assay: 50% effective concentration of compound which is required to protect human MT-4 cells against cytopathogenicity of HIV-2.; format: functional, cell-based
E6SM [5] = assay: 50% Minimum inhibitory concentration which is required to reduce cytopathogenicity induced by (F) strain of HSV-1 virus on human E6SM cells.; format: functional; how it was run: as §1
E6SM [6] = assay: 50% Minimum inhibitory concentration which is required to reduce cytopathogenicity induced by (KOS) strain of HSV-1 virus on human E6SM cells.; format: functional; how it was run: as §1
MOLT-4 = assay: EC50 is the cytotoxic concentration of compound required to reduce Molt4/C8 (human T-lymphocyte) cell viability by 50%.; format: functional, cell-based
How it was run: (§3)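 Human CEM or Molt-4 cells seeded at 7.5 × 10^5 cells/mL with varying compound concentrations. Incubated 3 days at 37 °C in humidified CO2. Viable cells counted with a Coulter counter. Value is the concentration reducing viable cell number by 50%.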

HEL [7] = assay: 50% Minimum inhibitory concentration which is required to reduce cytopathogenicity induced by (KOS) strain of HSV-1 virus on human embryonic HEL cells.; format: functional; how it was run: as §1
E6SM [8] = assay: 50% Minimum inhibitory concentration which is required to reduce cytopathogenicity induced by Vaccinia virus (VV) on human E6SM cells.; format: functional; how it was run: as §1
MT4 [9] = assay: Cytotoxic concentration which is required to reduce human MT-4 cell viability by 50%.; format: functional
[10] = Selectivity index of HIV-1 and HIV-2 with respect to CEM cells; format: functional, CCRF-CEM
How it was run: (§4)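 Selectivity index calculated as average CC50 divided by average EC50. Each average comes from two independent experiments, using HIV-1 (IIIB) and HIV-2 (ROD) in CEM or MT-4 cells.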

HEL [11] = assay: 50% Minimum inhibitory concentration which is required to reduce cytopathogenicity induced by (Mc Intyre) strain of HSV-1 virus on human embryonic HEL cells.; format: functional; how it was run: as §1
E6SM [12] = assay: 50% Minimum inhibitory concentration which is required to reduce cytopathogenicity induced by (196) strain of HSV-2 virus on human E6SM cells.; format: functional; how it was run: as §1
MT4 [13] = assay: 50% effective concentration of compound which is required to protect human MT-4 cells against cytopathogenicity of HIV-1.; format: functional, cell-based
CCRF-CEM [14] = assay: Cytotoxic concentration which is required to reduce human CEM cell viability by 50%.; format: functional; how it was run: as §3
E6SM [15] = assay: 50% Minimum inhibitory concentration which is required to reduce cytopathogenicity induced by (G) strain of HSV-2 virus on human E6SM cells.; format: functional; how it was run: as §1
E6SM [16] = assay: 50% Minimum inhibitory concentration which is required to reduce cytopathogenicity induced by (Mc Intyre) strain of HSV-1 virus on human E6SM cells.; format: functional; how it was run: as §1
HEL [17] = assay: 50% Minimum inhibitory concentration which is required to reduce cytopathogenicity induced by (G) strain of HSV-2 virus on human embryonic HEL cells.; format: functional; how it was run: as §1
HEL [18] = assay: 50% Minimum inhibitory concentration which is required to reduce cytopathogenicity induced by (OKA) strain of Varicella Zoster virus on human embryonic HEL cells.; format: functional
FM3A [19] = assay: EC50 is the cytotoxic concentration of compound required to reduce FM3A/TK- (Thymidine kinase deficient murine mammary carcinoma cells) cell viability by 50%.; format: functional, cell-based; conditions: Mus musculus
How it was run: (§5)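 Murine L1210 or FM3A-derived cells seeded at 5 × 10^5 cells/mL with varying compound concentrations. Incubated 2 days at 37 °C in humidified CO2. Viable cells counted with a Coulter counter. Value is the concentration reducing viable cell number by 50%.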

FM3A [20] = assay: EC50 is the cytotoxic concentration of compound required to reduce FM3A/TK- HSV-1TK+ cell viability by 50%.; format: functional, cell-based; conditions: Mus musculus; how it was run: as §5
HEL [21] = assay: 50% Minimum inhibitory concentration which is required to reduce cytopathogenicity induced by TK-(B2006) strain of HSV-1 virus on human embryonic HEL cells.; format: functional; how it was run: as §1
CCRF-CEM [22] = assay: 50% effective concentration of compound which is required to protect human CEM cells against HIV-1 induced giant cell formation.; format: functional, cell-based; how it was run: as §2
L1210 = assay: EC50 is the cytotoxic concentration of compound required to reduce L1210 (murine leukemia cells) cell viability by 50%.; format: functional, cell-based; conditions: Mus musculus; how it was run: as §5
CEM-TK(-) [23] = assay: Cytotoxic concentration which is required to reduce CEM/TK- cell viability by 50%.; format: functional; conditions: Homo sapiens
HEL [24] = assay: 50% Minimum inhibitory concentration which is required to reduce cytopathogenicity induced by (Lyons) strain of HSV-2 virus on human embryonic HEL cells.; format: functional; how it was run: as §1
CEM-TK(-) [25] = assay: 50% effective concentration of compound which is required to protect Thymidine kinase deficient human CEM (CEM/TK-) cells against HIV-2.; format: functional, cell-based
FM3A [26] = assay: EC50 is the cytotoxic concentration of compound required to reduce FM3A (murine mammary carcinoma cells) cell viability by 50%.; format: functional, cell-based; conditions: Mus musculus; how it was run: as §5
[27] = Selectivity index of HIV-1 and HIV-2 with respect to MT-4 cells; format: functional, MT4; how it was run: as §4
E6SM [28] = assay: 50% Minimum inhibitory concentration which is required to reduce cytopathogenicity induced by (Lyons) strain of HSV-2 virus on human E6SM cells.; format: functional; how it was run: as §1

CC(=O)O/N=C1/C[C@H](n2cc(C)c(=O)[nH]c2=O)O[C@@H]1CO.CC(=O)O/N=C1\C[C@H](n2cc(C)c(=O)[nH]c2=O)O[C@@H]1CO (racemic)
MCC [1]: 400 µg/mL | MIC (E6SM [2]): > 200 µg/mL | EC50 (CCRF-CEM [3]): 0.8 µg/mL | EC50 (MT4 [4]): 0.05 µg/mL | MIC (E6SM [5]): 5 µg/mL | MIC (E6SM [6]): 0.9 µg/mL | EC50 (MOLT-4): 14 µg/mL | MIC (HEL [7]): 3.8 µg/mL | MIC (E6SM [8]): 70 µg/mL | CC50 (MT4 [9]): 7.1 µg/mL | Selectivity index [10]: 130 | MIC (HEL [11]): 2.7 µg/mL | MIC (E6SM [12]): 70 µg/mL | EC50 (MT4 [13]): 0.05 µg/mL | CC50 (CCRF-CEM [14]): 104 µg/mL | MIC (E6SM [15]): 1 µg/mL | MIC (E6SM [16]): 2 µg/mL | MIC (HEL [17]): 2.8 µg/mL | MIC (HEL [18]): 20 µg/mL | EC50 (FM3A [19]): > 200 µg/mL | EC50 (FM3A [20]): > 200 µg/mL | MIC (HEL [21]): > 5 µg/mL | EC50 (CCRF-CEM [22]): 1 µg/mL | EC50 (L1210): 19 µg/mL | CC50 (CEM-TK(-) [23]): > 200 µg/mL | MIC (HEL [24]): 2 µg/mL | EC50 (CEM-TK(-) [25]): > 20 µg/mL | EC50 (FM3A [26]): > 200 µg/mL | Selectivity index [27]: 182 | MIC (E6SM [28]): 4 µg/mL

Cc1cn(C2CC([N+](=O)[O-])C(CO)O2)c(=O)[nH]c1=O (stereo not drawn)
MCC [1]: > 200 µg/mL | MIC (E6SM [2]): > 200 µg/mL | EC50 (CCRF-CEM [3]): 100 µg/mL (≈ 369 µM) | EC50 (MT4 [4]): 2.2 µg/mL (≈ 8.11 µM) | MIC (E6SM [5]): > 200 µg/mL | MIC (E6SM [6]): > 200 µg/mL | EC50 (MOLT-4): 70 µg/mL (≈ 258 µM) | MIC (HEL [7]): 5 µg/mL (≈ 18.4 µM) | CC50 (MT4 [9]): 93 µg/mL (≈ 343 µM) | Selectivity index [10]: >1.7 | MIC (HEL [11]): 20 µg/mL (≈ 73.7 µM) | MIC (E6SM [12]): > 200 µg/mL | EC50 (MT4 [13]): 1 µg/mL (≈ 3.69 µM) | CC50 (CCRF-CEM [14]): 168 µg/mL (≈ 619 µM) | MIC (E6SM [15]): > 200 µg/mL | MIC (E6SM [16]): > 200 µg/mL | MIC (HEL [17]): 20 µg/mL (≈ 73.7 µM) | EC50 (FM3A [19]): > 200 µg/mL | EC50 (FM3A [20]): > 200 µg/mL | MIC (HEL [21]): > 50 µg/mL | EC50 (CCRF-CEM [22]): > 100 µg/mL | EC50 (L1210): 58 µg/mL (≈ 214 µM) | CC50 (CEM-TK(-) [23]): > 200 µg/mL | MIC (HEL [24]): 25 µg/mL (≈ 92.2 µM) | EC50 (CEM-TK(-) [25]): > 100 µg/mL | EC50 (FM3A [26]): > 200 µg/mL | Selectivity index [27]: 79 | MIC (E6SM [28]): > 200 µg/mL

Cc1cn([C@H]2C[C@H](N=[N+]=[N-])[C@@H](CO)O2)c(=O)[nH]c1=O [ZIDOVUDINE]
EC50 (CCRF-CEM [3]): 0.0009 µg/mL (≈ 0.00337 µM) | EC50 (MT4 [4]): 0.0007 µg/mL (≈ 0.00262 µM) | CC50 (MT4 [9]): 1.5 µg/mL (≈ 5.61 µM) | Selectivity index [10]: >100000 | EC50 (MT4 [13]): 0.0005 µg/mL (≈ 0.00187 µM) | CC50 (CCRF-CEM [14]): > 100 µg/mL | EC50 (CCRF-CEM [22]): 0.0007 µg/mL (≈ 0.00262 µM) | CC50 (CEM-TK(-) [23]): > 200 µg/mL | EC50 (CEM-TK(-) [25]): > 25 µg/mL | Selectivity index [27]: 3000
